According to ChEMBL document CHEMBL4014269, “Antibacterial and Hypoglycemic Diterpenoids from Salvia chamaedryoides” (J Nat Prod, 2017):
Values after ≈ are worked out from the molar mass of the structure shown. Active and inactive are the calls of the source. The rule behind the calls is not given here.

Experiments:
[1] = test system: Staphylococcus aureus; assay: Antibacterial activity against methicillin-resistant Staphylococcus aureus isolate MB 9 after 24 hrs by microdilution assay; type: functional; settings: isolate MB 9, 24 h
Summary of the method: (§1)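 Clinical isolates from various clinical specimens, identified by standard procedures and kept in a hospital microbiology laboratory collection. The MIC was read by broth microdilution, following a method described in earlier work.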

[2] = test system: Staphylococcus aureus; assay: Antibacterial activity against methicillin-resistant Staphylococcus aureus isolate MB 10 after 24 hrs by microdilution assay; type: functional; settings: isolate MB 10, 24 h; summary of the method: as §1
[3] = test system: Staphylococcus aureus; assay: Antibacterial activity against methicillin-resistant Staphylococcus aureus isolate MB 18 after 24 hrs by microdilution assay; type: functional; settings: isolate MB 18, 24 h; summary of the method: as §1
[4] = test system: Staphylococcus aureus; assay: Antibacterial activity against methicillin-sensitive Staphylococcus aureus isolate MB 21 after 24 hrs by microdilution assay; type: functional; settings: isolate MB 21, 24 h
Summary of the method: (§2)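 Clinical isolates from a hospital microbiology collection, identified by standard procedures; MICs by broth microdilution.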

[5] = test system: Staphylococcus epidermidis; assay: Antibacterial activity against methicillin-resistant Staphylococcus epidermidis isolate MB 20 after 24 hrs by microdilution assay; type: functional; settings: isolate MB 20, 24 h; summary of the method: as §1
[6] = test system: Staphylococcus epidermidis; assay: Antibacterial activity against methicillin-resistant Staphylococcus epidermidis isolate MB 26 after 24 hrs by microdilution assay; type: functional; settings: isolate MB 26, 24 h; summary of the method: as §1
[7] = test system: Staphylococcus epidermidis; assay: Antibacterial activity against methicillin-resistant Staphylococcus epidermidis isolate MB 64 after 24 hrs by microdilution assay; type: functional; settings: isolate MB 64, 24 h; summary of the method: as §1
[8] = test system: Staphylococcus epidermidis; assay: Antibacterial activity against methicillin-sensitive Staphylococcus epidermidis isolate MB 65 after 24 hrs by microdilution assay; type: functional; settings: isolate MB 65, 24 h; summary of the method: as §2
[9] = test system: Enterococcus faecalis; assay: Antibacterial activity against vancomycin-resistant Enterococcus faecalis isolate MB 1 after 24 hrs by microdilution assay; type: functional; settings: isolate MB 1, 24 h; summary of the method: as §1
[10] = test system: Enterococcus faecalis; assay: Antibacterial activity against Enterococcus faecalis isolate MB 3 after 24 hrs by microdilution assay; type: functional; settings: isolate MB 3, 24 h; summary of the method: as §2
[11] = test system: Enterococcus faecalis; assay: Antibacterial activity against vancomycin-resistant Enterococcus faecalis isolate MB 49 after 24 hrs by microdilution assay; type: functional; settings: isolate MB 49, 24 h; summary of the method: as §1
[12] = test system: Enterococcus faecalis; assay: Antibacterial activity against vancomycin-resistant Enterococcus faecalis isolate MB 51 after 24 hrs by microdilution assay; type: functional; settings: isolate MB 51, 24 h; summary of the method: as §1
[13] = test system: Enterococcus faecium; assay: Antibacterial activity against vancomycin-resistant Enterococcus faecium isolate MB 2 after 24 hrs by microdilution assay; type: functional; settings: isolate MB 2, 24 h; summary of the method: as §1
[14] = test system: Enterococcus faecium; assay: Antibacterial activity against vancomycin-resistant Enterococcus faecium isolate MB 23 after 24 hrs by microdilution assay; type: functional; settings: isolate MB 23, 24 h; summary of the method: as §1
[15] = test system: Enterococcus faecium; assay: Antibacterial activity against vancomycin-resistant Enterococcus faecium isolate MB 50 after 24 hrs by microdilution assay; type: functional; settings: isolate MB 50, 24 h; summary of the method: as §1
[16] = test system: Enterococcus faecium; assay: Antibacterial activity against Enterococcus faecium isolate MB 55 after 24 hrs by microdilution assay; type: functional; settings: isolate MB 55, 24 h; summary of the method: as §1
[17] = test system: Escherichia coli; assay: Antibacterial activity against Escherichia coli isolate MB 123 after 24 hrs by microdilution assay; type: functional; summary of the method: as §1
[18] = test system: Proteus mirabilis; assay: Antibacterial activity against Proteus mirabilis isolate MB 14 after 24 hrs by microdilution assay; type: functional; summary of the method: as §1
[19] = test system: Moraxella catarrhalis; assay: Antibacterial activity against Moraxella catarrhalis isolate MB 15 after 24 hrs by microdilution assay; type: functional; summary of the method: as §1
[20] = test system: Klebsiella pneumoniae; assay: Antibacterial activity against Klebsiella pneumoniae isolate MB 11 after 24 hrs by microdilution assay; type: functional; summary of the method: as §1
[21] = test system: Candida albicans; assay: Antifungal activity against Candida albicans isolate MB 31 after 48 hrs by microdilution assay; type: functional; summary of the method: as §1
[22] = test system: Nakaseomyces glabratus; assay: Antifungal activity against Candida glabrata isolate MB 8 after 48 hrs by microdilution assay; type: functional; summary of the method: as §1
[23] = biological target: alpha-glucosidase (Saccharomyces cerevisiae); assay: Inhibition of alpha-glucosidase (Saccharomyces cerevisiae) using 4-nitrophenyl alpha-D-glucopyranoside as substrate after 10 mins
[24] = biological target: Alpha-amylase (Sus scrofa); assay: Inhibition of alpha-amylase (hog pancreas) using starch as substrate preincubated for 10 mins followed by substrate addition measured after 10 mins by dinitrosalicylic acid color reagent based assay

SMILES | MIC [1] [µg/mL] | MIC [2] [µg/mL] | MIC [3] [µg/mL] | MIC [4] [µg/mL] | MIC [5] [µg/mL] | MIC [6] [µg/mL] | MIC [7] [µg/mL] | MIC [8] [µg/mL] | MIC [9] | MIC [10] | MIC [11] | MIC [12] | MIC [13] [µM] | MIC [14] | MIC [15] | MIC [16] | Activity [17] | Activity [18] | Activity [19] | Activity [20] | other results
CC(=O)O[C@H](C[C@@]1(C)[C@H](C)[C@H](O[C@@H]2O[C@H](CO)[C@@H](O)C(=O)[C@H]2O)C[C@@]23COC(=O)C2=CCC[C@@H]31)c1ccoc1 | > 128 | > 128 | > 128 | > 128 | > 128 | > 128 | > 128 | > 128 | 234 µM | 117 µM | 234 µM | 117 µM | 234 (≈ 128 µg/mL) | > 128 µg/mL | 234 µM | > 128 µg/mL | inactive | inactive | inactive | inactive | Activity [21]: inactive; Activity [22]: inactive
C[C@]12C[C@H](c3ccoc3)OC(=O)[C@]1(O)[C@H](O)C[C@@]13COC(=O)C1=CCC[C@@H]32 | > 128 | > 128 | > 128 | > 128 | > 128 | > 128 | > 128 | > 128 | 171 µM | 342 µM | 171 µM | 85.5 µM | 171 (≈ 64.1 µg/mL) | 342 µM | 171 µM | 342 µM | inactive | inactive | inactive | inactive | Activity [21]: inactive; Activity [22]: inactive
C[C@]12C[C@H](c3ccoc3)OC(=O)[C@@]1(O)[C@@H](O)C[C@@]13COC(=O)C1=CC[C@@H](O)[C@@H]32 | – | – | – | – | – | – | – | – | – | – | – | – | – | – | – | – | – | – | – | – | IC50 [23]: 113.2 µg/mL (≈ 290 µM); IC50 [24]: 238.1 µg/mL (≈ 610 µM)
C[C@]12C[C@H](c3ccoc3)OC(=O)[C@@H]1[C@H](O)C[C@]13COC(=O)C1=CC=C[C@@H]32 | > 128 | > 128 | > 128 | > 128 | > 128 | > 128 | > 128 | > 128 | > 128 µg/mL | > 128 µg/mL | > 128 µg/mL | > 128 µg/mL | 359 (≈ 128 µg/mL) | > 128 µg/mL | 359 µM | > 128 µg/mL | inactive | inactive | inactive | inactive | Activity [21]: inactive; Activity [22]: inactive
C[C@]12C[C@H](c3ccoc3)OC(=O)[C@@]1(O)[C@H](O)C[C@@]13COC(=O)C1=CCC[C@@H]32 | > 128 | > 128 | > 128 | > 128 | > 128 | > 128 | > 128 | > 128 | > 128 µg/mL | > 128 µg/mL | > 128 µg/mL | > 128 µg/mL | 342 (≈ 128 µg/mL) | 342 µM | > 128 µg/mL | 342 µM | inactive | inactive | inactive | inactive | Activity [21]: inactive; Activity [22]: inactive
C[C@]12C[C@H](c3ccoc3)OC(=O)[C@@H]1[C@H](O)C[C@@]13COC(=O)C1=CC=C[C@H]32 | – | – | – | – | – | – | – | – | – | – | – | – | – | – | – | – | – | – | – | – | IC50 [24]: 53.5 µg/mL (≈ 150 µM)
C[C@@]12/C=C/C=C\C3=C(COC3=O)C[C@@H](O)[C@H]1C(=O)O[C@@H](c1ccoc1)C2 | > 128 | > 128 | > 128 | > 128 | > 128 | > 128 | > 128 | > 128 | 180 µM | 89.9 µM | 180 µM | 89.9 µM | 89.9 (≈ 32 µg/mL) | 180 µM | 180 µM | 89.9 µM | inactive | inactive | inactive | inactive | Activity [21]: inactive; Activity [22]: inactive
CC(C)c1cc2c(c(O)c1O)[C@@]13CCCC(C)(C)[C@@H]1[C@H](OC3=O)C2=O | > 128 | > 128 | > 128 | > 128 | > 128 | > 128 | > 128 | > 128 | 186 µM | 93 µM | 186 µM | 93 µM | 186 (≈ 64.1 µg/mL) | 93 µM | 93 µM | 186 µM | inactive | inactive | inactive | inactive | Activity [21]: inactive; Activity [22]: inactive
O=C1OCC=C1[C@H]1CCc2ccc3c(c2C1)[C@H](c1ccoc1)OC3=O | > 128 | > 128 | > 128 | > 128 | > 128 | > 128 | > 128 | > 128 | > 128 µg/mL | > 128 µg/mL | > 128 µg/mL | > 128 µg/mL | 381 (≈ 128 µg/mL) | 381 µM | 381 µM | 381 µM | inactive | inactive | inactive | inactive | Activity [21]: inactive; Activity [22]: inactive
